# Results taken from the RNAGym collection of RNA variant scans (doi:10.1126/science.aae0568).
# Variants at the floor of the assay were thinned out.
# B1: tRNA (parent)
# chain: GUUCCGUUGGCGUAAUGGUAACGCGUCUCCCUCCUAAGGAGAAGACUGCGGGUUCGAGUCCCGUACGGAACG
# Variants of: B1
# Assay: yeast fitness relative to wild type (ratio to wild type); higher = fitter; tRNA-Arg(CCU), competitive growth, 37 C, YPD
# Procedure, shortened: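 Variants of the tRNA-Arg(CCU) gene, chemically synthesised with a 3% per-site mutation rate at 69 sites, were placed at the native genomic locus in Saccharomyces cerevisiae. The pooled strains were competed in YPD at 37°C for 24 hours in six parallel replicates. Gene amplicons from the start population and from each end population were read by 100-nucleotide paired-end sequencing. Darwinian fitness relative to wild type came from changes in genotype frequencies; genotypes needed ≥ 100 starting reads, and estimates < 0.5 were set to 0.5.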
row,Variant,yeast fitness
1,GUUCCGUUGGCGUAAUGGUAACGCGUCUCCCUCCUAAGGAGAAGACUGCGGGCUCGCGUCCCGUAUGGAACG [U53C A57C C66U],≤ 0.5
2,GUUCCGUUGGCGUAAUGGUAACGCGUCUCCCUCCUAAGGAGAAGACUGCGGGGUCGAGUCCCGUAAGGAACG [U53G C66A],≤ 0.5
3,GUUCCGUUGGCGUAAUGGUAACGCGUCUCCCUCCUAAGGAGAAGACUGCGGGUACGAGUCCCGUACAGAACG [U54A G67A],0.656
4,GUUCCGUUGGCGUAAUGGUAACGCGUCUCCCUCCUAAGGAGAAGACUGCGGGAUCGAGUCCUGUACGGAACG [U53A C62U],0.827
5,GUUCCGUUGGCGUAAUGGUAACGCGUCUCCCUCCUAAGGAGAAGACUGCGGGGUCGAGUCCCGUACGGAACG [U53G],0.629
6,GUUCCGUUGGCGUAAUGGUAACGCGUCUCCCUCCUAAGGAGAAGACUGCGGGAUCGAGUCCCGUACGGAACG [U53A],0.653
7,GUUCCGUUGGCGUAAUGGUAACGCGUCUCCCUCCUAAGGAGAAGACUGCGGGCUCGAGUCCCGUACGGAACG [U53C],0.875
8,GUUCCGUUGGCGUAAUGGUAACGCGUCUCCCUCCUAAGGAGAAGACUGCGGGAUAGAGUCCCGUACGGAACG [U53A C55A],0.756
9,GUUCCGUUGGCGUAAUGGUAACGCGUCUCCCUCCUAAGGAGAAGACUGCGGCUUCGAGUCCCGUACCGAACG [G52C G67C],0.555
10,GUUCCGUUGGCGUAAUGGUAACGCGUCUCCCUCCUAAGGAGAAGACUGCGGGCUCGAGACCCGUACGGAACG [U53C U59A],0.731
11,GUUCCGUUGGCGUAAUGGUAACGCGUCUCCCUCCUAAGGAGAAGACUGCGGGUACGAGCCCCGUACGGAACG [U54A U59C],0.613
12,GUUCCGUUGGCGUAAUGGUAACGCGUCUCCCUCCUAAGGAGAAGACUGCGGGCUCGAGUUCCGUACGGAACG [U53C C60U],0.638
13,GUUCCGUUGGCGUAAUGGUAACGCGUCUCCCUCCUAAGGAGAAGACUGCGGGGUCGAGUCCCCUACGGCACG [U53G G63C A69C],≤ 0.5
14,GUUCCGUUGGCGUAAUGGUAACGCGUCUCCCUCCUAAGGAGAAGACUGCGGGUAAGAGUCCCGUAGGGACCG [U54A C55A C66G A70C],≤ 0.5
15,GUUCCGUUGGCGUAAUGGUAACGCGUCUCCCUCCUAAGGAGAAGACUGCGGGUACGAGUCCCGUACCAAACG [U54A G67C G68A],≤ 0.5
16,GUUCCGUUGGCGUAAUGGUAACGCGUCUCCCUCCUAAGGAGAAGACUGCGGGUACGAGUCUCGUACGGAACG [U54A C61U],0.715
17,GUUCCGUUGGCGUAAUGGUAACGCGUCUCCCUCCUAAGGAGAAGACUGCGGGUACGAGUCGCGUACGGCACG [U54A C61G A69C],0.57
18,GUUCCGUUGGCGUAAUGGUAACGCGUCUCCCUCCUAAGGAGAAGACUGCGGUUUCGAGUCCCGUACGGAACG [G52U],0.785
19,GUUCCGUUGGCGUAAUGGUAACGCGUCUCCCUCCUAAGGAGAAGACUGCGGGUACCAGUCCCGUACGGAACG [U54A G56C],0.691

row,Variant,yeast fitness
1,GUUCCGUUGGCGUAAUGGUAACGCGUCUCCCUCCUAAGGAGAAGACUGCGGGAUCGAUUCUAGUACGGAACG [U53A G58U C61U C62A],≤ 0.5
2,GUUCCGUUGGCGUAAUGGUAACGCGUCUCCCUCCUAAGGAGAAGACUGCGGGUCCGGGUCCCGUACGGAACG [U54C A57G],0.919
3,GUUCCGUUGGCGUAAUGGUAACGCGUCUCCCUCCUAAGGAGAAGACUGCGGGUCCGCGUCCCGUACGGAACG [U54C A57C],0.619
4,GUUCCGUUGGCGUAAUGGUAACGCGUCUCCCUCCUAAGGAGAAGACUGCGGGCUCGAAUCCCGUACGGAACG [U53C G58A],1.02
5,GUUCCGUUGGCGUAAUGGUAACGCGUCUCCCUCCUAAGGAGAAGACUGCGGGCUCGUGACCCGUAUGGAACG [U53C A57U U59A C66U],0.535
6,GUUCCGUUGGCGUAAUGGUAACGCGUCUCCCUCCUAAGGAGAAGACUGCGGGAUCGAGUCACGUACGGAACG [U53A C61A],0.509
7,GUUCCGUUGGCGUAAUGGUAACGCGUCUCCCUCCUAAGGAGAAGACUGCGGGAUCGAGUCGCGUACGGAACG [U53A C61G],≤ 0.5
8,GUUCCGUUGGCGUAAUGGUAACGCGUCUCCCUCCUAAGGAGAAGACUGCGGGUACGAGUCCCGUACGGAACG [U54A],0.659
9,GUUCCGUUGGCGUAAUGGUAACGCGUCUCCCUCCUAAGGAGAAGACUGCGGGUCCGAGUCCCGUACGGAACG [U54C],0.806
10,GUUCCGUUGGCGUAAUGGUAACGCGUCUCCCUCCUAAGGAGAAGACUGCGGGCUCGAGUCCCGUUUGGAACG [U53C A65U C66U],≤ 0.5
11,GUUCCGUUGGCGUAAUGGUAACGCGUCUCCCUCCUAAGGAGAAGACUGCGGGUACGAGUCCCGUCCGGAACG [U54A A65C],0.724
12,GUUCCGUUGGCGUAAUGGUAACGCGUCUCCCUCCUAAGGAGAAGACUGCGGGAUCGAGUCCCGUACUAAACG [U53A G67U G68A],≤ 0.5
13,GUUCCGUUGGCGUAAUGGUAACGCGUCUCCCUCCUAAGGAGAAGACUGCGGGAUCGGGUCCCGUACGGAACG [U53A A57G],0.556
14,GUUCCGUUGGCGUAAUGGUAACGCGUCUCCCUCCUAAGGAGAAGACUGCGGCUUCGAGUCCCGAACGGAACG [G52C U64A],0.573
15,GUUCCGUUGGCGUAAUGGUAACGCGUCUCCCUCCUAAGGAGAAGACUGCGGGUACGAGCCCCGCACGGAACG [U54A U59C U64C],≤ 0.5
16,GUUCCGUUGGCGUAAUGGUAACGCGUCUCCCUCCUAAGGAGAAGACUGCGGGUACGAGUCCUGUGCGAAACG [U54A C62U A65G G68A],≤ 0.5
17,GUUCCGUUGGCGUAAUGGUAACGCGUCUCCCUCCUAAGGAGAAGACUGCGGGCUCGAGUUCCGUACGGCACG [U53C C60U A69C],0.57
18,GUUCCGUUGGCGUAAUGGUAACGCGUCUCCCUCCUAAGGAGAAGACUGCGGGAUCGAGUCCCGUACGGAGCG [U53A A70G],0.594
